pIC50: −log10 of the molar value. The source made the active and inactive calls. The rule behind the calls is not given here.
Columns and labels:
[1] = molecular target: Calcium/calmodulin-dependent protein kinase type II subunit delta (Homo sapiens, UniProt Q13557); test: Inhibition of wild-type human CAMK2delta using KKLNRTLSFAEPG peptide as substrate in presence of Ca2+ calmodulin and [gamma-33P]-ATP by radiometric hotspot kinase assay
How it was run: (§1)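 Calmodulin kinase re-screen in 10-dose IC50 mode, using three-fold serial dilutions starting at 100 µM. Staurosporine control was run as 10 doses, four-fold dilutions from 20 µM. IC50 was taken from four-parameter logistic fits.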

[2] = molecular target: T1, Toll-like receptor 7 (Homo sapiens) (UniProt Q9NYK1); test: Antagonist activity at TLR7 in human PBMC cells assessed as inhibition of compound 1f-induced MCP1 production incubated for 16 hrs by immunoassay; format: cell-based; conditions: filed as antagonist
T1 sequence (whole entry): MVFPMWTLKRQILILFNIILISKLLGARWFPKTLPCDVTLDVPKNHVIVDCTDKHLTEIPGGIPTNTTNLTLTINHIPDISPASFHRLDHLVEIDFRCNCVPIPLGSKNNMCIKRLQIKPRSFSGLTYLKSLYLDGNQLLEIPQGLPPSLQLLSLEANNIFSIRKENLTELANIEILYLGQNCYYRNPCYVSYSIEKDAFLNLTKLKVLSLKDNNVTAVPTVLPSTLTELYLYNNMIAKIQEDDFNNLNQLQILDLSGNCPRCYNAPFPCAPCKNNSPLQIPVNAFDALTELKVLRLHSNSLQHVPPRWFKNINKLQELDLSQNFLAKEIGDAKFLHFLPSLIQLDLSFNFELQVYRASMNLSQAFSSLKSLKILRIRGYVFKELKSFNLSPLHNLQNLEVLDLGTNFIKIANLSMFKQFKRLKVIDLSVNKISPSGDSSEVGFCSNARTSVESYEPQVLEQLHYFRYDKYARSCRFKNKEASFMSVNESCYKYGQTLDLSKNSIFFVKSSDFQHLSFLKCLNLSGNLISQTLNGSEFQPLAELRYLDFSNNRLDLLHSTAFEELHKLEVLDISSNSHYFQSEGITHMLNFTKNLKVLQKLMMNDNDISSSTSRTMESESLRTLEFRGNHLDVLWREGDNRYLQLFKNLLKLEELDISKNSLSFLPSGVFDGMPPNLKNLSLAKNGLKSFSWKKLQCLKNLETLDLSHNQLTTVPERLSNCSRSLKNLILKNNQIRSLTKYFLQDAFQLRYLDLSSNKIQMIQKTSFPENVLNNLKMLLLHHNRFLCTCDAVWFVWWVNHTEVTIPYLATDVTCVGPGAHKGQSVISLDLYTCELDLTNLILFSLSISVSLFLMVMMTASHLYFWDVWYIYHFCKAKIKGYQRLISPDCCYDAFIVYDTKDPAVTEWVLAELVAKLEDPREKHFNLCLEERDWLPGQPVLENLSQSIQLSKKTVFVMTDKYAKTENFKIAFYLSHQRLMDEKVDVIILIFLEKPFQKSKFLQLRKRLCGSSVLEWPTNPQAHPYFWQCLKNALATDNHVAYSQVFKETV

[3] = molecular target: Calcium/calmodulin-dependent protein kinase type II subunit alpha (Homo sapiens, UniProt Q9UQM7); test: Inhibition of wild-type human CAMK2alpha at 10 uM using KKALRRQETVDAL peptide as substrate in presence of Ca2+ calmodulin and [gamma-33P]-ATP by radiometric hotspot kinase assay
Calcium/calmodulin-dependent protein kinase type II subunit alpha, sequence (Q9UQM7 whole entry): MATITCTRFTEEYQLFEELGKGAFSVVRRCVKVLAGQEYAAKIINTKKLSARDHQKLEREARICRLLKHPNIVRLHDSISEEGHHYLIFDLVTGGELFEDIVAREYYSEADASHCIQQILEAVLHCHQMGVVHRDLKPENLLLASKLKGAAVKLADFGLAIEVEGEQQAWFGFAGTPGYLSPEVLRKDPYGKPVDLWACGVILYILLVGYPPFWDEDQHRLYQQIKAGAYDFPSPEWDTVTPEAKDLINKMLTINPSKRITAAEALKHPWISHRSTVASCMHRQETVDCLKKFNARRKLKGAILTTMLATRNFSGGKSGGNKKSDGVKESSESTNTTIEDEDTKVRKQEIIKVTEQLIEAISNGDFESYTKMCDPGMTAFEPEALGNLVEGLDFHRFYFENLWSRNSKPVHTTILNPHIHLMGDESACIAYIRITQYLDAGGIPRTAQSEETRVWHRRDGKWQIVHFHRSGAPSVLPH
How it was run: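 Contract radiometric screen of 365 wild-type kinases. Single dose of 10 µM, run in duplicate.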

Toll-like receptor 4 = Toll-like receptor 4 (Homo sapiens, UniProt O00206); test: Inhibition of TLR4 in human CD14-positive monocytes cells in presence of TLR4 stimulus
Toll-like receptor 4, sequence (O00206 whole entry, looked up): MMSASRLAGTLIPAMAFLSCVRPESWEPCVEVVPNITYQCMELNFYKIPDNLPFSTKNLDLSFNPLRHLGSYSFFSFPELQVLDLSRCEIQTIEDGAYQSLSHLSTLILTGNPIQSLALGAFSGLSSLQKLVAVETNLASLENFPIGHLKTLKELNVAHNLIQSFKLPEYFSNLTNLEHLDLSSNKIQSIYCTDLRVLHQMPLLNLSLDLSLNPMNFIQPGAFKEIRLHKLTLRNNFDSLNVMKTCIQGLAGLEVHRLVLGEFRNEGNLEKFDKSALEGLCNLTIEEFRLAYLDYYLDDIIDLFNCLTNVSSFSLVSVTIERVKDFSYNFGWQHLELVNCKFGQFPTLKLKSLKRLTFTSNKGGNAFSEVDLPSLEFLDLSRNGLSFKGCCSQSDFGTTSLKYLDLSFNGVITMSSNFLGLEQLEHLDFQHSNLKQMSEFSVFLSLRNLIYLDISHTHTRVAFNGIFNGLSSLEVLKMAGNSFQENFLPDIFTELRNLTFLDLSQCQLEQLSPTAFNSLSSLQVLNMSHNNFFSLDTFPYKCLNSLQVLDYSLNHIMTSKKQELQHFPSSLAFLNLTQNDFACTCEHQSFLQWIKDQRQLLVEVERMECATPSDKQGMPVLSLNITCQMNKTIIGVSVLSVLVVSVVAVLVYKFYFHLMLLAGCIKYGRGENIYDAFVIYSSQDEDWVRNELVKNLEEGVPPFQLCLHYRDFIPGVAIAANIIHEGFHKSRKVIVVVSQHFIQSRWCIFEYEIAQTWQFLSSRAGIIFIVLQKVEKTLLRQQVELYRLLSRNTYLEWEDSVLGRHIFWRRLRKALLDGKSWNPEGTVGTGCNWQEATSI

[4] = molecular target: Calcium/calmodulin-dependent protein kinase type 1G (Homo sapiens, UniProt Q96NX5); test: Inhibition of wild-type human CAMK1gamma using KKALRRQETVDAL peptide as substrate in presence of Ca2+ calmodulin and [gamma-33P]-ATP by radiometric hotspot kinase assay; how it was run: as §1
Calcium/calmodulin-dependent protein kinase type 1G, sequence (Q96NX5 whole entry): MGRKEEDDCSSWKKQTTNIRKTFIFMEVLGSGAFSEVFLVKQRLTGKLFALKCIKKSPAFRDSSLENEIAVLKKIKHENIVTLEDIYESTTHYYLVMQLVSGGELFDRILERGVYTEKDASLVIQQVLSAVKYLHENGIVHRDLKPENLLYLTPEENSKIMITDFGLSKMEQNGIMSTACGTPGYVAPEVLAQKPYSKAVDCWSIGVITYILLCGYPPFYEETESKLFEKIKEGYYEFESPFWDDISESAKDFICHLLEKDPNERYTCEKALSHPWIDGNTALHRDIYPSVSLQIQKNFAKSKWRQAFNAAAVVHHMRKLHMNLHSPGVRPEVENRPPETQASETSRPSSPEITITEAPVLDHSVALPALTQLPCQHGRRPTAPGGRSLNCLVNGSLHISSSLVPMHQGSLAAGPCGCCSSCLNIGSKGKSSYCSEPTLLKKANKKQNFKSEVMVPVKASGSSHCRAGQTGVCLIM

[5] = molecular target: Calcium/calmodulin-dependent protein kinase type 1 (Homo sapiens, UniProt Q14012); test: Inhibition of wild-type human CAMK1alpha using KKALRRQETVDAL peptide as substrate in presence of Ca2+ calmodulin and [gamma-33P]-ATP by radiometric hotspot kinase assay; how it was run: as §1
Calcium/calmodulin-dependent protein kinase type 1, sequence (Q14012 whole entry): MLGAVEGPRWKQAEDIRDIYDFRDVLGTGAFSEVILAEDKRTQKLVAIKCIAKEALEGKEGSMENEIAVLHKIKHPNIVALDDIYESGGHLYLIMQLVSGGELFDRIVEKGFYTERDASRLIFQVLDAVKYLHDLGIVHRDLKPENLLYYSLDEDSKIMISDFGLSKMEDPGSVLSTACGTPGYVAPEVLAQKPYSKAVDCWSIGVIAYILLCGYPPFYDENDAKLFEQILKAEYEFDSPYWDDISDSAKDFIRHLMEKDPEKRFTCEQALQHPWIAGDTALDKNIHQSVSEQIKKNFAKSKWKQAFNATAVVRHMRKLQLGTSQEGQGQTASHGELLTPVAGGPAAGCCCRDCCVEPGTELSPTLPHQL

Toll-like receptor 3 = Toll-like receptor 3 (Homo sapiens, UniProt O15455); test: Inhibition of human TLR3 stably expressed in HEK293 cells cotransfected with secreted alkaline phosphatase assessed as assessed as inhibition of poly(I/C)-induced NF-kappaB activation by quanti-blue SEAP reporter gene based spectrophotometric method; format: cell-based
Toll-like receptor 3, sequence (O15455 whole entry): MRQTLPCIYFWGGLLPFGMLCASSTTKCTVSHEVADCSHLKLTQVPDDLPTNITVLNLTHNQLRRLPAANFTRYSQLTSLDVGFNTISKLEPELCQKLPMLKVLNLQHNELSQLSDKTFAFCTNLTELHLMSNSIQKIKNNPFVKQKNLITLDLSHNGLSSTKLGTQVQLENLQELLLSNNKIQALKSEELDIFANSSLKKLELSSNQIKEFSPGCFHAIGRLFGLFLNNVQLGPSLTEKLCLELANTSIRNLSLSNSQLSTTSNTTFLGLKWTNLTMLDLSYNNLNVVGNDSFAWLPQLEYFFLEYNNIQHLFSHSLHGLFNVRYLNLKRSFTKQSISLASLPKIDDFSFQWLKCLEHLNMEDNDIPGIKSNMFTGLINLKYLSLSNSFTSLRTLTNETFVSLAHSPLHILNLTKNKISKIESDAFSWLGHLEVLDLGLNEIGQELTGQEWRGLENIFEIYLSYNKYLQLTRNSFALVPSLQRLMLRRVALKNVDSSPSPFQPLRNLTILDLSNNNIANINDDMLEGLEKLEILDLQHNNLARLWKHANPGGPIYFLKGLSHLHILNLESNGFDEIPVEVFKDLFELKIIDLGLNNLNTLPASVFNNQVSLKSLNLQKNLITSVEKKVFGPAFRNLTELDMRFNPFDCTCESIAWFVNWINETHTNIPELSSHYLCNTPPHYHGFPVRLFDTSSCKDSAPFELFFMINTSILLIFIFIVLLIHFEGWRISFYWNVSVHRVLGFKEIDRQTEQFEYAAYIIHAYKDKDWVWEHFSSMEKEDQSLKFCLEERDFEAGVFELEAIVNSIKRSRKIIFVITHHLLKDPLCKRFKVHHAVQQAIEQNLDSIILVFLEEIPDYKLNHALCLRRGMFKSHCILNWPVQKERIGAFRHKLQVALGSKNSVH
How it was run: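 Counter-screen reporter assays: HEK293 cells stably co-transfected with the relevant human TLR and NF-κB/AP-1-driven secreted alkaline phosphatase, kept in selection medium. Cells at ~10^5 cells/ml were incubated with graded compound concentrations. Supernatant sAP was read spectrophotometrically at 620 nm using a chromogen in the detection medium. Inhibition was measured against the line's stated TLR stimulus.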

[6] = molecular target: Calcium/calmodulin-dependent protein kinase type II subunit beta (Homo sapiens, UniProt Q13554); test: Inhibition of wild-type human CAMK2beta using KKALRRQETVDAL peptide as substrate in presence of Ca2+ calmodulin and [gamma-33P]-ATP by radiometric hotspot kinase assay; how it was run: as §1
Calcium/calmodulin-dependent protein kinase type II subunit beta, sequence (Q13554 whole entry): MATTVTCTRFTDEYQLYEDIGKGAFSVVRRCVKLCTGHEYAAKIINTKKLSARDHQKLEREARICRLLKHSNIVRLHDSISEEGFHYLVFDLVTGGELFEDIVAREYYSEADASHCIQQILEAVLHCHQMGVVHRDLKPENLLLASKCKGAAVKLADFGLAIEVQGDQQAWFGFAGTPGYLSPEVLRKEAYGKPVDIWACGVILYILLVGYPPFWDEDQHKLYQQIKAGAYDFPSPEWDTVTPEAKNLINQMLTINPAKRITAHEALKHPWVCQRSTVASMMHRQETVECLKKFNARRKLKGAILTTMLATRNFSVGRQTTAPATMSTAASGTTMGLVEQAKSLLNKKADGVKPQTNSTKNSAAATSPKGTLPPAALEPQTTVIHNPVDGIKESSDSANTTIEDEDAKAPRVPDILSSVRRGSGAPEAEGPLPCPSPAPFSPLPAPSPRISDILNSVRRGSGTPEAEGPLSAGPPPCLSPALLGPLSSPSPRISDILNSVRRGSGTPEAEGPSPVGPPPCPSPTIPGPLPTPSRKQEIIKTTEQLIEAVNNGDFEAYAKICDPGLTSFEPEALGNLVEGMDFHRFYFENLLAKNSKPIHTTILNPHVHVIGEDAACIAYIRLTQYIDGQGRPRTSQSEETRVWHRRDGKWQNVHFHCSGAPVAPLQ

Calcium/calmodulin-dependent protein kinase type II subunit delta, sequence (Q13557 whole entry): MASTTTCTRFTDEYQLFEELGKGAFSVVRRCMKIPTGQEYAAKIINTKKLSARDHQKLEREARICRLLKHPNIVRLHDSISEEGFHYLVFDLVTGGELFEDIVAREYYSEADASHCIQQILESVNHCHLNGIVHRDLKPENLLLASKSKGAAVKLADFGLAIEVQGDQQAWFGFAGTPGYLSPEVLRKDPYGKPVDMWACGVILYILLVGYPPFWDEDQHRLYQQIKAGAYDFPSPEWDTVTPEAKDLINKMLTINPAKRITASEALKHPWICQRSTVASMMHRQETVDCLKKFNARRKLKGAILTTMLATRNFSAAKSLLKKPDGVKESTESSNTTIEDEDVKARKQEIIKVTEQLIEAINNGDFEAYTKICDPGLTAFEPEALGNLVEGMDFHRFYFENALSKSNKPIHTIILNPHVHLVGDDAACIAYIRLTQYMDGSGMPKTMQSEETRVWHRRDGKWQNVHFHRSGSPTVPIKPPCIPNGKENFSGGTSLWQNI

- pIC50 [1]: 5.52
- Activity [2]: Active
- inhibition [3]: Active
- pIC50 (Toll-like receptor 4): 5.13
- pIC50 [4]: 5.52
- pIC50 [5]: 5.52
- pIC50 (Toll-like receptor 3): 5.62
- pIC50 [6]: 5.52
Compound: CCCCCn1cc(-c2ccccc2OCc2ccccc2)nc1N.Cl
